Source: article PMC9444296 (Investigative Radiology, 2022)
“Also recorded” adds a separate entry of the source.

Columns and labels:
[1] = Metabolic stability in SD rat hepatocytes; format: in vitro ADME; conditions: 2 hours of incubation, LC-MS/MS
[2] = Metabolic pathway study in human liver microsomes; format: in vitro ADME; conditions: 1 μM, 2 hours
CYP2C8 = CYP2C8 (Homo sapiens, UniProt P10632); assay: CYP2C8 inhibition in human liver microsomes; format: in vitro ADME; conditions: highest test concentration (100 μM)
OATP1B1 = OATP1B1 (Homo sapiens, UniProt Q9Y6L6); assay: OATP1B1 inhibition, HEK293 cells; format: in vitro ADME; conditions: 1, 5, 10, 50, and 100 μM
[3] = tested on: cardiovascular and respiratory system functions; assay: Cardiovascular and respiratory safety pharmacology in conscious beagle dogs; format: in vivo, dog; conditions: single IV 0.07, 0.21, or 0.70 mmol/kg
Summary of the method: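 GLP study in 9 conscious beagle dogs (4 M, 5 F) given a single IV dose of saline or 0.07, 0.21 or 0.70 mmol/kg, at 3.5 mL/kg. Recorded within 1 h predose and at 0.5, 1, 2, 4 and 24 h: ECG (HR, PR, QRS, QT/QTcF, QRS voltage, STe, rhythm, waveform), systolic/diastolic/mean blood pressure, respiratory frequency and tidal volume.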

CNS functions = assay: CNS safety pharmacology; format: in vivo, rat; conditions: SD rats, single IV 0.1, 0.3, and 1.0 mmol/kg, functional observational battery
Summary of the method: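 GLP study in SD rats, 5/sex/group, given a single IV dose of 0, 0.1, 0.3 or 1 mmol/kg. A functional observational battery was run at 0.25, 0.75, 1.5 and 4 h post-dose: home-cage, hand-held and open-field observations, responses to stimuli, forelimb grip strength and body temperature.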

[4] = Pharmacokinetics in beagle dogs; format: in vivo, dog; conditions: for AUC: AUC 0-6h; for AUC / AUCINF / C0 / Cl / MRT / T1/2 / Vz: Gd by ICP-MS, NCA, n = 3
[5] = Biodistribution in SD rats; format: in vivo, rat; conditions: for AUC(0–48h) / AUCINF / Cmax / Gd concentration in the brain: SD rat; for AUC(0–48h) / AUCINF / Cmax: 0.1 mmol/kg single IV, Gd by ICP-MS; for Gd concentration in the brain: 0.1 mmol/kg IV, ICP-MS (LLOQ 0.1 μg/g)
Summary of the method: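 Rats, 30 in total (3/sex/group), received a single IV injection of 0.1 mmol/kg. Blood and tissues were taken predose and at 10 and 30 min and 2, 6 and 48 h. Gd was measured by ICP-MS, and parameters came from noncompartmental analysis.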

CYP3A4 = CYP3A4 (Homo sapiens, UniProt P08684); conditions: 0.01, 0.1, 1, 10, and 100 μM, pooled human liver microsomes 0.5 mg/mL
[6] = beagle dog ♀, 0.04 mmol/kg single IV
[7] = beagle dog ♀, 0.1 mmol/kg single IV
[8] = beagle dog ♀, 0.2 mmol/kg single IV
[9] = beagle dog ♂, 0.04 mmol/kg single IV
[10] = beagle dog ♂, 0.1 mmol/kg single IV
[11] = beagle dog ♂, 0.2 mmol/kg single IV

Sequence of CYP2C8 (P10632 whole entry): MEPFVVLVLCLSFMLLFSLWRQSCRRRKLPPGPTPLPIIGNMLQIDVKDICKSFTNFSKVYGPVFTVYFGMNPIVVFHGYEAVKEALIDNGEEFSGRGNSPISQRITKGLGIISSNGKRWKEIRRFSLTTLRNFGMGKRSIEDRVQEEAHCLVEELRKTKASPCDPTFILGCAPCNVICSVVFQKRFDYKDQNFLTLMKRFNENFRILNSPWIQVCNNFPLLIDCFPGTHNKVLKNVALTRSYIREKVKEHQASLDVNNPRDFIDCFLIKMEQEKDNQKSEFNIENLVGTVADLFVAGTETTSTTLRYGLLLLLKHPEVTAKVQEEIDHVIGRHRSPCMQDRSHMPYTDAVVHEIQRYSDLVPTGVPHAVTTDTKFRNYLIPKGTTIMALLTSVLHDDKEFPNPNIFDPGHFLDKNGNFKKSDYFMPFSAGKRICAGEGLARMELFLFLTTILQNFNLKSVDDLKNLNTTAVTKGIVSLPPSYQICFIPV
Sequence of OATP1B1 (Q9Y6L6 whole entry): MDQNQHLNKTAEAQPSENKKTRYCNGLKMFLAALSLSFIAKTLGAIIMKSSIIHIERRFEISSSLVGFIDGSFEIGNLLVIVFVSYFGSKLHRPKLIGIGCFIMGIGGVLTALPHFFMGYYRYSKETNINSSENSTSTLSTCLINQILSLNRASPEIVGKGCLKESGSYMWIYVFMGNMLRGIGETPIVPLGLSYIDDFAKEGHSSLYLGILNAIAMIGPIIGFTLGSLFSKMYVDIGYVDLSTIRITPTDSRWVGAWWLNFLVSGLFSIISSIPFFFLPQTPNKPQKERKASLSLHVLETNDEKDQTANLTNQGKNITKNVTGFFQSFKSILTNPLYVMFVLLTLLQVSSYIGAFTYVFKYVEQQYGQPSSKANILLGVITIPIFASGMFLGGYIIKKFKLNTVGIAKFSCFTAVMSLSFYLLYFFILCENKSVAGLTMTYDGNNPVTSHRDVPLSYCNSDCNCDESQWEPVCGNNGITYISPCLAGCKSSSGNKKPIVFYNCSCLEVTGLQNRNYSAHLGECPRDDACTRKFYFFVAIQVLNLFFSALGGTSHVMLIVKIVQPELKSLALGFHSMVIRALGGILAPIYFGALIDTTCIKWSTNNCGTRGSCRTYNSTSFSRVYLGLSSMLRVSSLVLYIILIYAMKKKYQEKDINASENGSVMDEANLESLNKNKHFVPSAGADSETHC
Sequence of CYP3A4 (P08684 whole entry): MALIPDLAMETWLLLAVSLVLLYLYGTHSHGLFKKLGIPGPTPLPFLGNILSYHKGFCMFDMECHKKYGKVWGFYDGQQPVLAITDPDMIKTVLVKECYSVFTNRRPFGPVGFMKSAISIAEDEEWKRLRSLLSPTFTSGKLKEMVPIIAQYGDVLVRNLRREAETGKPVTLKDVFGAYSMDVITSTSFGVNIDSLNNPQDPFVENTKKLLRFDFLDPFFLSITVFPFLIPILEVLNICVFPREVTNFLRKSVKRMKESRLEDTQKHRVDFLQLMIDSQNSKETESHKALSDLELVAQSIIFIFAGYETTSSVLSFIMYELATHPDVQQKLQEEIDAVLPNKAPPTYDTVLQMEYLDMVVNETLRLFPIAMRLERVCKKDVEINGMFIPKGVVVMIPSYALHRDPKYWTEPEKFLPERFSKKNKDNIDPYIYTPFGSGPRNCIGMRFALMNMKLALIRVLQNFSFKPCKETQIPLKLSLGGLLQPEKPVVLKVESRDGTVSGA

ZD2-N3-Gd(HP-DO3A) [MT218]
remaining MT218 [1]: 67.5%
MT218 remaining ([2]; CYP1A2 group): 105%
MT218 remaining ([2]; CYP2B6 group): 117%
MT218 remaining ([2]; CYP2C8 group): 101%
MT218 remaining ([2]; CYP2C9 group): 98.8%
MT218 remaining ([2]; CYP2C19 group): 105%
MT218 remaining ([2]; CYP2D6 group): 109%
MT218 remaining ([2]; CYP3A4 group): 99.1%
relative CYP2C8 activity, of the negative controls (CYP2C8): 52.5%
inhibition of OATP1B1 transporter activity (OATP1B1): no inhibition potential
effect on ECG, blood pressure and respiratory function parameters [3]: no MT218-related effect
effect on parameters of CNS function (CNS functions): No MT218-related effect
AUC [4, 6]: 38160 ng·h/mL
AUC [4, 7]: 93960 ng·h/mL
AUC [4, 8]: 138990 ng·h/mL
AUC [4, 9]: 34800 ng·h/mL
AUC [4, 10]: 89520 ng·h/mL
AUC [4, 11]: 156540 ng·h/mL
AUC Ratio ([4]; AUC(dose)/AUC(low dose), beagle dog ♀, 0.04 mmol/kg): 1
AUC Ratio ([4]; AUC(dose)/AUC(low dose), beagle dog ♂, 0.04 mmol/kg): 1
AUC Ratio ([4]; AUC(high dose)/AUC(low dose), beagle dog ♀, 0.2 mmol/kg): 3.64
AUC Ratio ([4]; AUC(high dose)/AUC(low dose), beagle dog ♂, 0.2 mmol/kg): 4.50
AUC Ratio ([4]; AUC(middle dose)/AUC(low dose), beagle dog ♀, 0.1 mmol/kg): 2.46
AUC Ratio ([4]; AUC(middle dose)/AUC(low dose), beagle dog ♂, 0.1 mmol/kg): 2.57
AUCINF [4, 6]: 38470 ng·h/mL
C0 [4, 6]: 59.33 µg/mL
Cl [4, 6]: 2.734 mL/min/kg
MRT [4, 6]: 58.2 min
T1/2 [4, 6]: 44.4 min
Vz [4, 6]: 0.17599 L/kg
AUCINF [4, 7]: 94170 ng·h/mL
C0 [4, 7]: 146.59 µg/mL
Cl [4, 7]: 2.794 mL/min/kg
MRT [4, 7]: 57.6 min
T1/2 [4, 7]: 40.2 min
Vz [4, 7]: 0.16108 L/kg
AUCINF [4, 8]: 139150 ng·h/mL
C0 [4, 8]: 268.10 µg/mL
Cl [4, 8]: 3.7757 mL/min/kg
MRT [4, 8]: 47.4 min
T1/2 [4, 8]: 37.8 min
Vz [4, 8]: 0.20593 L/kg
AUCINF [4, 9]: 34940 ng·h/mL
C0 [4, 9]: 50.97 µg/mL
Cl [4, 9]: 3.0033 mL/min/kg
MRT [4, 9]: 60.6 min
T1/2 [4, 9]: 45.6 min
Vz [4, 9]: 0.19708 L/kg
AUCINF [4, 10]: 89780 ng·h/mL
C0 [4, 10]: 149.33 µg/mL
Cl [4, 10]: 2.9287 mL/min/kg
MRT [4, 10]: 57 min
T1/2 [4, 10]: 42 min
Vz [4, 10]: 0.17773 L/kg
AUCINF [4, 11]: 156900 ng·h/mL
C0 [4, 11]: 286.90 µg/mL
Cl [4, 11]: 3.367 mL/min/kg
MRT [4, 11]: 52.8 min
T1/2 [4, 11]: 41.4 min
Vz [4, 11]: 0.20164 L/kg
mean plasma elimination half-life (t1/2) ([4]; dogs, 0.1 mmol/kg IV): 41.4 min
AUC(0–48h) ([5]; Brain): 0.86 µg·h/g
AUCINF ([5]; Brain): 0.87 µg·h/g
Cmax ([5]; Brain): 1.10 µg/g
AUC(0–48h) ([5]; Fat): 3.18 µg·h/g
AUCINF ([5]; Fat): 3.23 µg·h/g
Cmax ([5]; Fat): 4.07 µg/g
AUC(0–48h) ([5]; Gonads): 11.78 µg·h/g
AUCINF ([5]; Gonads): 17.48 µg·h/g
Cmax ([5]; Gonads): 7.22 µg/g
AUC(0–48h) ([5]; Heart): 7.15 µg·h/g
AUCINF ([5]; Heart): 7.56 µg·h/g
Cmax ([5]; Heart): 7.54 µg/g
AUC(0–48h) ([5]; Kidney): 481.54 µg·h/g
AUCINF ([5]; Kidney): 2936.07 µg·h/g
Cmax ([5]; Kidney): 74.89 µg/g
AUC(0–48h) ([5]; Liver): 17.22 µg·h/g
AUCINF ([5]; Liver): 27.86 µg·h/g
Cmax ([5]; Liver): 4.73 µg/g
AUC(0–48h) ([5]; Lung): 17.81 µg·h/g
AUCINF ([5]; Lung): 19.50 µg·h/g
Cmax ([5]; Lung): 14.28 µg/g
AUC(0–48h) ([5]; Lymph nodes): 27.63 µg·h/g
AUCINF ([5]; Lymph nodes): 51.39 µg·h/g
Cmax ([5]; Lymph nodes): 12.53 µg/g
AUC(0–48h) ([5]; Muscle): 4.27 µg·h/g
AUCINF ([5]; Muscle): 4.29 µg·h/g
Cmax ([5]; Muscle): 5.51 µg/g
AUC(0–48h) ([5]; Plasma): 34060 ng·h/mL
AUCINF ([5]; Plasma): 34180 ng·h/mL
Cmax ([5]; Plasma): 44.96 µg/mL
AUC(0–48h) ([5]; Prostate): 12.05 µg·h/g
AUCINF ([5]; Prostate): 13.12 µg·h/g
Cmax ([5]; Prostate): 6.05 µg/g
Gd concentration in the brain ([5]; 2 hours post-injection): reached LLOQ
Gd concentration in the brain ([5]; 6 hours post-injection): No detectable Gd deposition; also recorded: undetectable
AUC(0–48h) ([5]; Skeleton): 11.83 µg·h/g
AUCINF ([5]; Skeleton): 12.16 µg·h/g
Cmax ([5]; Skeleton): 4.58 µg/g
AUC(0–48h) ([5]; Skin): 28.54 µg·h/g
AUCINF ([5]; Skin): 30.96 µg·h/g
Cmax ([5]; Skin): 17.21 µg/g
AUC(0–48h) ([5]; Small intestine): 13.99 µg·h/g
AUCINF ([5]; Small intestine): 19.76 µg·h/g
Cmax ([5]; Small intestine): 6.44 µg/g
AUC(0–48h) ([5]; Spleen): 15.18 µg·h/g
AUCINF ([5]; Spleen): 35.21 µg·h/g
Cmax ([5]; Spleen): 4.14 µg/g
AUC(0–48h) ([5]; Stomach): 12.99 µg·h/g
AUCINF ([5]; Stomach): 15.13 µg·h/g
Cmax ([5]; Stomach): 10.87 µg/g
Gd concentration in the tested tissues besides the kidneys ([5]; rats, biodistribution study, level to which it decreased, time not given): ≤ 1.0 µg/g
inhibition of CYP3A4 activity (CYP3A4): did not inhibit
